Experimental data published in ChEMBL document CHEMBL2062435, “Synthesis and in vitro antibacterial activity of gemifloxacin derivatives containing a substituted benzyloxime moiety” (2012).

How the values were obtained:
Format in all cases: functional
[1] = tested on: Klebsiella pneumoniae; test: Antimicrobial activity against Klebsiella pneumoniae 10-4 after 18-24 hrs by two-fold serial dilution method
How it was run: (§1)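 Agar-medium twofold serial dilution against Gram-positive and Gram-negative strains; MIC taken as the lowest compound concentration giving complete inhibition of bacterial growth after incubation at 35 °C for 18-24 h.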

[2] = tested on: Streptococcus pneumoniae; test: Antimicrobial activity against extended spectrum beta-lactamases-producing Streptococcus pneumoniae 10-1 after 18-24 hrs by two-fold serial dilution method; how it was run: as §1
[3] = tested on: Escherichia coli; test: Antimicrobial activity against Escherichia coli ATCC 25922 after 18-24 hrs by two-fold serial dilution method; how it was run: as §1
[4] = tested on: Pseudomonas aeruginosa; test: Antimicrobial activity against Pseudomonas aeruginosa 10-12 after 18-24 hrs by two-fold serial dilution method; how it was run: as §1
[5] = tested on: Pseudomonas aeruginosa; test: Antimicrobial activity against extended spectrum beta-lactamases-producing Pseudomonas aeruginosa 10-18 after 18-24 hrs by two-fold serial dilution method; how it was run: as §1
[6] = tested on: Pseudomonas aeruginosa; test: Antimicrobial activity against extended spectrum beta-lactamases-producing Pseudomonas aeruginosa 10-20 after 18-24 hrs by two-fold serial dilution method; how it was run: as §1
[7] = tested on: Enterococcus faecalis; test: Antimicrobial activity against Enterococcus faecalis 10-7 after 18-24 hrs by two-fold serial dilution method; how it was run: as §1
[8] = tested on: Enterococcus faecalis; test: Antimicrobial activity against Enterococcus faecalis 10-5 after 18-24 hrs by two-fold serial dilution method; how it was run: as §1
[9] = tested on: Escherichia coli; test: Antimicrobial activity against Escherichia coli 10-2 after 18-24 hrs by two-fold serial dilution method; how it was run: as §1
[10] = tested on: Enterococcus faecium; test: Antimicrobial activity against Enterococcus faecium 10-5 after 18-24 hrs by two-fold serial dilution method; how it was run: as §1
[11] = tested on: Pseudomonas aeruginosa; test: Antimicrobial activity against extended spectrum beta-lactamases-producing Pseudomonas aeruginosa 10-5 after 18-24 hrs by two-fold serial dilution method; how it was run: as §1
[12] = tested on: Enterococcus faecium; test: Antimicrobial activity against Enterococcus faecium 10-9 after 18-24 hrs by two-fold serial dilution method; how it was run: as §1
[13] = tested on: Staphylococcus aureus; test: Antimicrobial activity against extended spectrum beta-lactamases-producing methicillin-resistant Staphylococcus aureus 10-15 after 18-24 hrs by two-fold serial dilution method
How it was run: (§2)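 Agar twofold serial dilution MIC against clinical isolates. MIC was taken as the lowest concentration giving complete inhibition of bacterial growth after incubation at 35 °C for 18-24 h.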

[14] = tested on: Escherichia coli; test: Antimicrobial activity against extended spectrum beta-lactamases-producing Escherichia coli 10-4 after 18-24 hrs by two-fold serial dilution method; how it was run: as §1
[15] = tested on: Klebsiella pneumoniae; test: Antimicrobial activity against extended spectrum beta-lactamases-producing Klebsiella pneumoniae 10-1 after 18-24 hrs by two-fold serial dilution method; how it was run: as §1
[16] = tested on: Pseudomonas aeruginosa; test: Antimicrobial activity against extended spectrum beta-lactamases-producing Pseudomonas aeruginosa 10-9 after 18-24 hrs by two-fold serial dilution method; how it was run: as §1
[17] = tested on: Streptococcus pneumoniae; test: Antimicrobial activity against extended spectrum beta-lactamases-producing Streptococcus pneumoniae 10-4 after 18-24 hrs by two-fold serial dilution method; how it was run: as §1
[18] = tested on: Escherichia coli; test: Antimicrobial activity against Escherichia coli 10-1 after 18-24 hrs by two-fold serial dilution method; how it was run: as §1
[19] = tested on: Klebsiella pneumoniae; test: Antimicrobial activity against Klebsiella pneumoniae 10-2 after 18-24 hrs by two-fold serial dilution method; how it was run: as §1
[20] = tested on: Staphylococcus epidermidis; test: Antimicrobial activity against extended spectrum beta-lactamases-producing methicillin-resistant Staphylococcus epidermidis 10-10 after 18-24 hrs by two-fold serial dilution method; how it was run: as §2
[21] = tested on: Staphylococcus epidermidis; test: Antimicrobial activity against extended spectrum beta-lactamases-producing methicillin-resistant Staphylococcus epidermidis 10-13 after 18-24 hrs by two-fold serial dilution method; how it was run: as §2
[22] = tested on: Staphylococcus aureus; test: Antimicrobial activity against extended spectrum beta-lactamases-producing methicillin-sensitive Staphylococcus aureus 10-14 after 18-24 hrs by two-fold serial dilution method; how it was run: as §1
[23] = tested on: Enterococcus faecalis; test: Antimicrobial activity against Enterococcus faecalis 10-6 after 18-24 hrs by two-fold serial dilution method; how it was run: as §1
[24] = tested on: Staphylococcus aureus; test: Antimicrobial activity against extended spectrum beta-lactamases-producing methicillin-resistant Staphylococcus aureus 10-11 after 18-24 hrs by two-fold serial dilution method; how it was run: as §2
[25] = tested on: Escherichia coli; test: Antimicrobial activity against extended spectrum beta-lactamases-producing Escherichia coli 10-3 after 18-24 hrs by two-fold serial dilution method; how it was run: as §1
[26] = tested on: Pseudomonas aeruginosa; test: Antimicrobial activity against extended spectrum beta-lactamases-producing Pseudomonas aeruginosa 10-15 after 18-24 hrs by two-fold serial dilution method; how it was run: as §1
[27] = tested on: Staphylococcus epidermidis; test: Antimicrobial activity against extended spectrum beta-lactamases-producing methicillin-sensitive Staphylococcus epidermidis 10-11 after 18-24 hrs by two-fold serial dilution method; how it was run: as §1
[28] = tested on: Klebsiella pneumoniae; test: Antimicrobial activity against extended spectrum beta-lactamases-producing Klebsiella pneumoniae 10-2 after 18-24 hrs by two-fold serial dilution method; how it was run: as §1
[29] = tested on: Escherichia coli; test: Antimicrobial activity against extended spectrum beta-lactamases-producing Escherichia coli 10-2 after 18-24 hrs by two-fold serial dilution method; how it was run: as §1
[30] = tested on: Staphylococcus aureus; test: Antimicrobial activity against extended spectrum beta-lactamases-producing methicillin-sensitive Staphylococcus aureus 10-13 after 18-24 hrs by two-fold serial dilution method; how it was run: as §1
[31] = tested on: Staphylococcus epidermidis; test: Antimicrobial activity against extended spectrum beta-lactamases-producing methicillin-sensitive Staphylococcus epidermidis 10-15 after 18-24 hrs by two-fold serial dilution method; how it was run: as §1
[32] = tested on: Escherichia coli; test: Antimicrobial activity against Escherichia coli 10-3 after 18-24 hrs by two-fold serial dilution method; how it was run: as §1
[33] = tested on: Klebsiella pneumoniae; test: Antimicrobial activity against Klebsiella pneumoniae 10-3 after 18-24 hrs by two-fold serial dilution method; how it was run: as §1
[34] = tested on: Staphylococcus epidermidis; test: Antimicrobial activity against extended spectrum beta-lactamases-producing methicillin-sensitive Staphylococcus epidermidis 10-13 after 18-24 hrs by two-fold serial dilution method; how it was run: as §1
[35] = tested on: Klebsiella pneumoniae; test: Antimicrobial activity against extended spectrum beta-lactamases-producing Klebsiella pneumoniae 10-3 after 18-24 hrs by two-fold serial dilution method; how it was run: as §1
[36] = tested on: Staphylococcus aureus; test: Antimicrobial activity against Staphylococcus aureus ATCC […] after 18-24 hrs by two-fold serial dilution method; how it was run: as §1

Measured: MIC

COc1cccc(OC)c1CO/N=C1\CN(c2nc3c(cc2F)c(=O)c(C(=O)O)cn3C2CC2)CC1CN.CS(=O)(=O)O (racemic)
8 µg/mL: [5] | [9] | [10] | [12] | [32] | [33]
64 µg/mL: [15] | [28]
0.125 µg/mL: [2] | [22] | [27] | [30]
0.03 µg/mL: [36]
1 µg/mL: [7] | [24]
0.25 µg/mL: [3] | [17] | [20] | [21]
4 µg/mL: [4] | [11] | [14] | [16] | [26]
0.5 µg/mL: [8] | [13] | [31]
> 128 µg/mL: [1] | [18] | [19] | [29] | [35]
2 µg/mL: [6] | [23] | [34]
16 µg/mL: [25]

COc1ccc(CO/N=C2\CN(c3nc4c(cc3F)c(=O)c(C(=O)O)cn4C3CC3)CC2CN)c([N+](=O)[O-])c1OC.CS(=O)(=O)O (racemic)
0.06 µg/mL: [4] | [22] | [36]
1 µg/mL: [2] | [8] | [13] | [30] | [34]
0.5 µg/mL: [3] | [21]
> 128 µg/mL: [1] | [15] | [18] | [19] | [25] | [28] | [29] | [35]
2 µg/mL: [7] | [20] | [24]
4 µg/mL: [10] | [12] | [17] | [23] | [26] | [27] | [31]
0.25 µg/mL: [6]
8 µg/mL: [5] | [9] | [11] | [14] | [33]
16 µg/mL: [16] | [32]

COc1ccc(CO/N=C2\CN(c3nc4c(cc3F)c(=O)c(C(=O)O)cn4C3CC3)CC2CN)c(OC)c1OC.CS(=O)(=O)O (racemic)
2 µg/mL: [7] | [20] | [23] | [24] | [27] | [31]
32 µg/mL: [25]
0.06 µg/mL: [17]
16 µg/mL: [9] | [26] | [32]
0.5 µg/mL: [2] | [21]
0.015 µg/mL: [22] | [30] | [36]
0.03 µg/mL: [3] | [34]
8 µg/mL: [4] | [5] | [11] | [12] | [16] | [33]
0.25 µg/mL: [13]
> 128 µg/mL: [1] | [15] | [19] | [28] | [35]
1 µg/mL: [8]
128 µg/mL: [29]
64 µg/mL: [18]
4 µg/mL: [6] | [10] | [14]

CS(=O)(=O)O.Cc1ccc(CO/N=C2\CN(c3nc4c(cc3F)c(=O)c(C(=O)O)cn4C3CC3)CC2CN)cc1C (racemic)
0.5 µg/mL: [8] | [17]
64 µg/mL: [18]
4 µg/mL: [4] | [7] | [11] | [16] | [23]
2 µg/mL: [24]
0.25 µg/mL: [13] | [27]
16 µg/mL: [5]
0.015 µg/mL: [3]
0.125 µg/mL: [2]
0.008 µg/mL: [36]
1 µg/mL: [20] | [21] | [31]
8 µg/mL: [6] | [9] | [10] | [12] | [14] | [26] | [32] | [33] | [34]
< 0.008 µg/mL: [22]
> 128 µg/mL: [1] | [15] | [19] | [25] | [28] | [29] | [35]
0.06 µg/mL: [30]
